In ChEMBL document CHEMBL1136653, “Discovery of a potent and selective agonist of the prostaglandin EP4 receptor” (Bioorg Med Chem Lett, 2003):

Assays:
Thromboxane A2 receptor = biological target: T1, Thromboxane A2 receptor (Homo sapiens, UniProt P21731); test: Binding affinity towards TP receptor expressed in HEK293 ebna cells recombinantly expressing the corresponding human prostanoid cDNAs; assay type: cell-based
T1 sequence (P21731 whole entry): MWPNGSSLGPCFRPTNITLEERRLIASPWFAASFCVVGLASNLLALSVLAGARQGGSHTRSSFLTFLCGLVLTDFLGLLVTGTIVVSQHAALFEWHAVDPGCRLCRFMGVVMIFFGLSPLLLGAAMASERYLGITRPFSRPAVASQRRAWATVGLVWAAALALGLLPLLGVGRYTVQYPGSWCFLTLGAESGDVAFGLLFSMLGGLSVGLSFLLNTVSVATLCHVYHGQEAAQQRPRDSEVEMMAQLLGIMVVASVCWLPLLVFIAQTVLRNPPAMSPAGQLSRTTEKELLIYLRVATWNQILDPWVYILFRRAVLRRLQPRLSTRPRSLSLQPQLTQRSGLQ
Summary of the method: (§1)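 Competition binding used membrane preparations, not intact cells, from HEK293ebna cells expressing each recombinant human prostanoid receptor cDNA.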

[1] = biological target: T2, Prostaglandin E2 receptor EP1 subtype (Homo sapiens, UniProt P34995); test: Binding affinity towards EP1 receptor expressed in HEK293 ebna cells recombinantly expressing the corresponding human prostanoid cDNAs; assay type: cell-based; summary of the method: as §1
T2 sequence (P34995 whole entry): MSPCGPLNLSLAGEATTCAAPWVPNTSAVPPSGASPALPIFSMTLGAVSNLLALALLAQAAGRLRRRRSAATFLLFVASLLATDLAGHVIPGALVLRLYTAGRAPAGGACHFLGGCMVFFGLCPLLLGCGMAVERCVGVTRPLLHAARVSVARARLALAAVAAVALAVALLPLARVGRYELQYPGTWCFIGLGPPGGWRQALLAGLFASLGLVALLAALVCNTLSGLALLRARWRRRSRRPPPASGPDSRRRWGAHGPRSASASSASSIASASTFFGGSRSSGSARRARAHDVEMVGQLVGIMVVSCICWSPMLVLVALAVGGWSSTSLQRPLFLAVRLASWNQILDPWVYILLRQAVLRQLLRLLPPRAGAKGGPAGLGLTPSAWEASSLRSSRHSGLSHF

[2] = biological target: Prostaglandin E2 receptor EP2 subtype (Homo sapiens, UniProt P43116); test: Binding affinity towards EP2 receptor expressed in HEK293 ebna cells recombinantly expressing the corresponding human prostanoid cDNAs; assay type: cell-based; summary of the method: as §1
Sequence of Prostaglandin E2 receptor EP2 subtype (P43116 whole entry): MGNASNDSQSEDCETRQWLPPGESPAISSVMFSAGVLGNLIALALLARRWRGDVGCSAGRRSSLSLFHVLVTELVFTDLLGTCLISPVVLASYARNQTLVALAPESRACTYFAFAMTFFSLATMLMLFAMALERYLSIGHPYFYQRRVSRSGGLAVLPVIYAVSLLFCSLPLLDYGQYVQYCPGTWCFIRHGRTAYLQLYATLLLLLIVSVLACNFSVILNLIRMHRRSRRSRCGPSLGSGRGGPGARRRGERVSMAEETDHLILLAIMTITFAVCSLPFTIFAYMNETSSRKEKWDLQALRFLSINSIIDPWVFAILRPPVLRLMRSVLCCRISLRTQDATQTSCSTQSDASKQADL

[3] = biological target: T3, Prostaglandin E2 receptor EP3 subtype (Homo sapiens, UniProt P43115); test: Binding affinity towards EP3 receptor expressed in HEK293 ebna cells recombinantly expressing the corresponding human prostanoid cDNAs; assay type: cell-based; summary of the method: as §1
T3 sequence (P43115 whole entry): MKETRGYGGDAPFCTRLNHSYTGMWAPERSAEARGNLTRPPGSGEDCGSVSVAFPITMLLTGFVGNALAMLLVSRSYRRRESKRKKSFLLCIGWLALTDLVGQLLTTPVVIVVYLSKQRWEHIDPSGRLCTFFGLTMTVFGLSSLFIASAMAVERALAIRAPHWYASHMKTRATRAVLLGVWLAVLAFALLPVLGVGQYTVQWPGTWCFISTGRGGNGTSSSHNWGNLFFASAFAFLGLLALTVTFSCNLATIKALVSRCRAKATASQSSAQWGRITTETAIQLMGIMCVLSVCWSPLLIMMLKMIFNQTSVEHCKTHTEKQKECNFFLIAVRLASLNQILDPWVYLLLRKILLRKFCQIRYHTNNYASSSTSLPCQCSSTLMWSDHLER

[4] = biological target: Prostaglandin F2-alpha receptor (Homo sapiens, UniProt P43088); test: Binding affinity towards FP receptor expressed in HEK293 ebna cells recombinantly expressing the corresponding human prostanoid cDNAs; assay type: cell-based; summary of the method: as §1
Sequence of Prostaglandin F2-alpha receptor (P43088 whole entry): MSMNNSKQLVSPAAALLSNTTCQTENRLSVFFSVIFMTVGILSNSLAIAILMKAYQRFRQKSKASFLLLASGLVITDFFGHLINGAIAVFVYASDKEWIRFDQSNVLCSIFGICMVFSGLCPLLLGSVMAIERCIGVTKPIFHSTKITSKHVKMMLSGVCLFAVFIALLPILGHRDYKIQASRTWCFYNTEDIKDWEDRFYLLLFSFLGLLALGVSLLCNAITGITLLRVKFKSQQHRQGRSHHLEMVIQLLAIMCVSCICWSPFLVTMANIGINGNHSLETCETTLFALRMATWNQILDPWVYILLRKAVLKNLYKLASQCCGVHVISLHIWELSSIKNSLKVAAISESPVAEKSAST

[5] = biological target: T4, Prostaglandin E2 receptor EP4 subtype (Homo sapiens, UniProt P35408); test: Binding affinity towards EP4 receptor expressed in HEK293 ebna cells recombinantly expressing the corresponding human prostanoid cDNAs; assay type: cell-based
T4 sequence (P35408 whole entry): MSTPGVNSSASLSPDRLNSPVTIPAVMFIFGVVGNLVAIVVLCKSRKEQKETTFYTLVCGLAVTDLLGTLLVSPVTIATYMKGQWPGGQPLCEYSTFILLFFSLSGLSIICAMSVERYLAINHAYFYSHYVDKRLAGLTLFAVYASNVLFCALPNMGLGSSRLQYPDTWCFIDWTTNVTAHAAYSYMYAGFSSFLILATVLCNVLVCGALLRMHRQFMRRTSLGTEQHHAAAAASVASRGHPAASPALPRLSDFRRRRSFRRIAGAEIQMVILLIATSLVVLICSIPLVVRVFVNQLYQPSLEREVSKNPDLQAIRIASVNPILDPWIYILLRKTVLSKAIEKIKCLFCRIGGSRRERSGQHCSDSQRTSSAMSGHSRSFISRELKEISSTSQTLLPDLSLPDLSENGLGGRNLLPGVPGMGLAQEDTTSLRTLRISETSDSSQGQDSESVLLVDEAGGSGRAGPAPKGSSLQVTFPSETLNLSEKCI

Prostacyclin receptor = Prostacyclin receptor (Homo sapiens, UniProt P43119); test: Binding affinity towards IP receptor expressed in HEK293 ebna cells recombinantly expressing the corresponding human prostanoid cDNAs; assay type: cell-based; summary of the method: as §1
Sequence of Prostacyclin receptor (P43119 whole entry): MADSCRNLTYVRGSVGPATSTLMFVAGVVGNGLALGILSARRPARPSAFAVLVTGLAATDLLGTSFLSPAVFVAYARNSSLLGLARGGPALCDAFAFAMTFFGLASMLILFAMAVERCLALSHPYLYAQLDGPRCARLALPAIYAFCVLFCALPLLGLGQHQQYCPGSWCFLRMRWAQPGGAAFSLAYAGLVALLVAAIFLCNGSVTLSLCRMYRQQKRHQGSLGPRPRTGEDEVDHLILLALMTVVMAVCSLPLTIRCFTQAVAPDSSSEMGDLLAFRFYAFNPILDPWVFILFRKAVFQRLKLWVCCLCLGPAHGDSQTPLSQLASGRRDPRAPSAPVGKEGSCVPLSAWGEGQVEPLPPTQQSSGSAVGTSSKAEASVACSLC

[6] = biological target: T5, Prostaglandin D2 receptor (Homo sapiens, UniProt Q13258); test: Binding affinity towards DP receptor expressed in HEK293 ebna cells recombinantly expressing the corresponding human prostanoid cDNAs; assay type: cell-based; summary of the method: as §1
T5 sequence (Q13258 whole entry): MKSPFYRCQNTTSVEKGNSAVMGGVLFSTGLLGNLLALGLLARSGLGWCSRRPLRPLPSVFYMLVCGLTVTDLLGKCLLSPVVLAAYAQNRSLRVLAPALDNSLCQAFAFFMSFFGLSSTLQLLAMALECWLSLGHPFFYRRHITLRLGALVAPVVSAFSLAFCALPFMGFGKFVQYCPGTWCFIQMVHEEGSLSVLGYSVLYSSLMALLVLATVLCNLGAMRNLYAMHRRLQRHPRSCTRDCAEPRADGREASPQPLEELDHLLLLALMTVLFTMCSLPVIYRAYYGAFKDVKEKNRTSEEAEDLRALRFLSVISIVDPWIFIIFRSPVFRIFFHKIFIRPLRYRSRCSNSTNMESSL

[7] = biological target: T4, Prostaglandin E2 receptor EP4 subtype; test: EP4 agonist potency utilizing a stable clone of pSV40-EP4 transfected into HEK293 cells expressing EP4 receptor; assay type: functional, cell-based
Summary of the method: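 A HEK293 stable clone carried pSV40-EP4 at about 50 fmol/mg receptor. Whole-cell cAMP assay: 1×10⁵ cells per sample were suspended in 0.2 mL HBSS with 2 mM IBMX. Compound or PGE₂ was given in DMSO at a constant final 1.8% (v/v). Incubation ran 10 min at 37 °C and was stopped by 3 min in boiling water. cAMP was read by [¹²⁵I]cAMP scintillation proximity assay.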

[8] = biological target: T4, Prostaglandin E2 receptor EP4 subtype; test: Inhibitory activity against human EP4 receptor expressed in HEK293 ebna cells; assay type: cell-based
[9] = Half-life after intravenous dose in rat; assay type: ADME, organism-based; conditions: in vivo

Ki (Thromboxane A2 receptor) [µM] | Ki [1] [µM] | Ki [2] [µM] | Ki [3] [µM] | Ki [4] [µM] | Ki [5] [µM] | Ki (Prostacyclin receptor) [µM] | Ki [6] [µM] | EC50 [7] [µM] | IC50 [8] [µM] | half-life [9] [min] | Compound
> 13 | > 13 | > 13 | > 13 | > 13 | 0.23 | > 13 | > 13 |  |  |  | O=C1CC[C@H](/C=C/[C@H](O)Cc2ccccc2)N1CCCCCCc1nnn[nH]1
> 13 | > 13 | 4.05 | 0.7 | > 13 | 0.028 | > 13 | > 13 |  |  |  | CCCCCC(O)CC[C@H]1CCC(=O)N1CCCCCCC(=O)O (some centres not stated)
> 13 | > 13 | > 13 | > 13 | > 13 | 0.066 | > 13 | > 13 |  |  |  | O=C1CC[C@H](/C=C/C(O)Cc2ccccc2)N1CCCCSCc1nn[nH]n1 (some centres not stated)
> 13 | > 13 | > 13 | > 13 | > 13 | 2.1 | > 13 | > 13 |  |  |  | CC(O)(/C=C/[C@H]1CCC(=O)N1CCCCCCC(=O)O)Cc1ccccc1 (some centres not stated)
> 13 | > 13 | 3 | 2 | > 13 | 0.035 | > 13 | > 13 |  |  |  | CCCCCC(O)CCC1CCC(=O)N1CCCCCCC(=O)O (configuration not stated)
> 13 | > 13 | > 13 | > 13 | > 13 | 0.243 | > 13 | > 13 |  |  |  | O=C1CC[C@H](/C=C/C(O)Cc2ccccc2)N1CCCCSc1nnn[nH]1 (some centres not stated)
> 13 | > 13 | > 13 | 10.6 | > 13 | 0.062 | > 13 | > 13 |  |  |  | CC(C)(c1ccccc1)C(O)/C=C/[C@H]1CCC(=O)N1CCCCCCC(=O)O (some centres not stated)
> 13 | > 13 | > 13 | > 13 | > 13 | 0.0036 | > 13 | > 13 |  |  |  | COCc1cccc(CC(O)/C=C/[C@H]2CCC(=O)N2CCCCCCC(=O)O)c1 (some centres not stated)
> 13 | > 13 | > 13 | > 13 | > 13 | 0.14 | > 13 | > 13 |  |  |  | O=C(O)CCSCCCCN1C(=O)CC[C@@H]1/C=C/C(O)Cc1ccccc1 (some centres not stated)

Further lines, the compound ahead of its results:

Compound | Ki (Thromboxane A2 receptor) [µM] | Ki [1] [µM] | Ki [2] [µM] | Ki [3] [µM] | Ki [4] [µM] | Ki [5] [µM] | Ki (Prostacyclin receptor) [µM] | Ki [6] [µM] | EC50 [7] [µM] | IC50 [8] [µM] | half-life [9] [min]
O=C(O)CCCCCCN1C(=O)CC[C@@H]1/C=C/C(O)CCc1ccccc1 (some centres not stated) | > 13 | > 13 | > 13 | 2.01 | > 13 | 0.102 | > 13 | > 13 |  |  | 
O=C1CC[C@H](/C=C/[C@@H](O)Cc2ccccc2)N1CCCCCCc1nnn[nH]1.O=C1CC[C@H](/C=C/[C@H](O)Cc2ccccc2)N1CCCCCCc1nnn[nH]1 | > 13 | > 13 | > 13 | > 13 | > 13 | 0.0025 | > 13 | > 13 |  |  | 
O=C1CC[C@H](/C=C/[C@@H](O)Cc2ccccc2)N1CCCCCCc1nnn[nH]1 | > 13 | > 13 | > 13 | > 13 | > 13 | 0.0012 | > 13 | > 13 | 0.0025 | 0.0014 | 
CCCCCC(O)/C=C/[C@@H]1CCC(=O)N1CCCCCCC(=O)O (some centres not stated) | > 13 | > 13 | > 13 | 1.22 | > 13 | 1.41 | > 13 | > 13 |  |  | 
O=C(O)CSCCCCN1C(=O)CC[C@@H]1/C=C/C(O)Cc1ccccc1 (some centres not stated) | > 13 | > 13 | > 13 | > 13 | > 13 | 0.013 | > 13 | > 13 |  |  | 
CCCCCC(O)CC[C@@H]1CCC(=O)N1CCCCCCC(=O)O (some centres not stated) | > 13 | > 13 | 3.61 | 2.32 | > 13 | 1.11 | > 13 | > 13 |  |  | 
O=C(O)CCCCCCN1C(=O)CC[C@@H]1/C=C/C(O)Cc1ccccc1 (some centres not stated) | > 13 | > 13 | > 13 | > 13 | > 13 |  | > 13 | > 13 |  |  | < 20
COC(=O)CSCCCCN1C(=O)CC[C@@H]1/C=C/C(O)Cc1ccccc1 (some centres not stated) | > 13 | > 13 | > 13 | > 13 | > 13 | 0.443 | > 13 | > 13 |  |  | 
CCCCCC(O)/C=C/[C@H]1CCC(=O)N1CCCCCCC(=O)O (some centres not stated) | > 13 | > 13 | 6.68 | 0.419 | > 13 | 0.006 | > 13 | > 13 |  |  | 
O=C(O)CCCCCCN1C(=O)CC[C@@H]1/C=C/C(O)C1(c2ccccc2)CC1 (some centres not stated) | > 13 | > 13 | > 13 | 3.34 | > 13 | 0.012 | > 13 | > 13 |  |  | 
O=C(O)CCCCCCN1C(=O)CC[C@@H]1/C=C/C(O)C1CCCCC1 (some centres not stated) | > 13 | > 13 | > 13 | > 13 | > 13 | 3.5 | > 13 | > 13 |  |  | 
